≈ marks a conversion by molar mass, not a printed value.
Columns and labels:
Format in all cases: functional, cell-based
[1] = test system: A549; experiment: Cytotoxicity against human A549 cells after 3 days by SRB assay; settings: A549, 72 h
Procedure, shortened: (§1)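 Freshly trypsinized cells seeded at 1500–7500 per well, compound added from DMSO-diluted stock. After 3 days attached cells were fixed with cold 50% TCA, stained with 0.4% SRB, bound dye solubilized and read at 562 nm.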

[2] = test system: KB; experiment: Cytotoxicity against human vincristine-resistant KB cells overexpressing p-glycoprotein after 3 days by SRB assay; settings: 72 h; procedure, shortened: as §1
[3] = test system: DU-145; experiment: Cytotoxicity against human DU145 cells after 3 days by SRB assay; settings: DU-145, 72 h; procedure, shortened: as §1
[4] = test system: KB; experiment: Cytotoxicity against human KB cells after 3 days by SRB assay; settings: 72 h; procedure, shortened: as §1

**Q.** How did the IC50 [1] turn out when `C=C(C)CC[C@H](C[C@@H]1C[C@]2(CC=C(C)C)C(=O)[C@@](C(=O)c3ccc(O)c(O)c3)(C(=O)C(CC=C(C)C)=C2O)C1(C)C)C(=C)C` [GARCINIALIPTONE D] was run?
**A.** 4.4 µg/mL (≈ 7.3 µM)

**Q.** And the IC50 [2]?
**A.** 4.6 µg/mL (≈ 7.63 µM)

**Q.** What about the IC50 [3] of the same molecule?
**A.** 3.3 µg/mL (≈ 5.47 µM)

**Q.** And the IC50 [4]?
**A.** 3.9 µg/mL (≈ 6.47 µM)

**Q.** Which IC50 [2] does the source give for `CC(=O)O[C@H]1C(=O)[C@@]2(C)[C@H]([C@H](OC(=O)c3ccccc3)[C@]3(O)C[C@H](OC(=O)[C@H](O)[C@@H](NC(=O)c4ccccc4)c4ccccc4)C(C)=C1C3(C)C)[C@]1(OC(C)=O)CO[C@@H]1C[C@@H]2O` [PACLITAXEL] here?
**A.** > 0.085 µg/mL

**Q.** And the IC50 [3]?
**A.** 0.002 µg/mL (≈ 0.00234 µM)

**Q.** And the IC50 [4]?
**A.** 0.002 µg/mL (≈ 0.00234 µM)

**Q.** With `CC(C)=CC[C@@H]1C[C@]23C[C@H](CC=C(C)C)C(C)(C)[C@](CC=C(C)C)(C(=O)C(C(=O)c4ccc(O)c(O)c4)=C2OC1(C)C)C3=O` [ISOXANTHOCHYMOL] as the molecule, how does the IC50 [1] read?
**A.** 4.4 µg/mL (≈ 7.3 µM)

**Q.** What about the IC50 [2] of the same molecule?
**A.** 5.2 µg/mL (≈ 8.63 µM)

**Q.** And the IC50 [3]?
**A.** 4.2 µg/mL (≈ 6.97 µM)

**Q.** What about the IC50 [4] of the same molecule?
**A.** 4.5 µg/mL (≈ 7.47 µM)

**Q.** With `C=C(C)CCC(C[C@@]12C[C@H]3[C@@H](C=C(C)C)[C@@](C(=O)c4ccc(O)c(O)c4)(C1=O)C(=O)[C@@](CC=C(C)C)(C2=O)C3(C)C)C(=C)C` (some centres undefined) as the molecule, how does the IC50 [1] read?
**A.** 4.2 µg/mL (≈ 6.99 µM)

**Q.** What about the IC50 [2] of the same molecule?
**A.** 5.6 µg/mL (≈ 9.32 µM)

**Q.** What about the IC50 [3] of the same molecule?
**A.** 4.1 µg/mL (≈ 6.82 µM)

**Q.** And the IC50 [4]?
**A.** 5.7 µg/mL (≈ 9.49 µM)

**Q.** `C=C(C)CC[C@H]1C[C@@]23C[C@@H](CC=C(C)C)C(C)(C)[C@@](CC=C(C)C)(C(=O)C(C(=O)c4ccc(O)c(O)c4)=C2OC1(C)C)C3=O` was tested. Which IC50 [1] did it give?
**A.** 4.5 µg/mL (≈ 7.47 µM)

**Q.** And the IC50 [2]?
**A.** 5.2 µg/mL (≈ 8.63 µM)

**Q.** And the IC50 [3]?
**A.** 4.7 µg/mL (≈ 7.8 µM)

**Q.** What about the IC50 [4] of the same molecule?
**A.** 4.9 µg/mL (≈ 8.13 µM)

**Q.** How did the IC50 [1] turn out when `C=C(C)CC[C@H](C[C@@H]1C[C@@]2(CC=C(C)C)C(=O)C3=C(O[C@H](C(C)(C)O)C3)[C@](C(=O)c3ccc(O)c(O)c3)(C2=O)C1(C)C)C(=C)C` [GARCINIALIPTONE C] was run?
**A.** 4.3 µg/mL (≈ 6.95 µM)

**Q.** And the IC50 [2]?
**A.** 4.9 µg/mL (≈ 7.92 µM)

**Q.** What about the IC50 [3] of the same molecule?
**A.** 4.3 µg/mL (≈ 6.95 µM)

**Q.** What about the IC50 [4] of the same molecule?
**A.** 3.4 µg/mL (≈ 5.49 µM)

**Q.** `C=C(C)CCC(C[C@]12C[C@@H]3[C@H](C=C(C)C)[C@](C(=O)c4ccc(O)c(O)c4)(C1=O)C(=O)[C@](CC=C(C)C)(C2=O)C3(C)C)C(=C)C` (some centres undefined) was tested. Which IC50 [1] did it give?
**A.** 4.2 µg/mL (≈ 6.99 µM)

**Q.** And the IC50 [2]?
**A.** 5.3 µg/mL (≈ 8.82 µM)

**Q.** What about the IC50 [3] of the same molecule?
**A.** 4.2 µg/mL (≈ 6.99 µM)

**Q.** What about the IC50 [4] of the same molecule?
**A.** 4.4 µg/mL (≈ 7.32 µM)

**Q.** Which IC50 [1] does the source give for `C=C(C)[C@@H]1C[C@]23C[C@H](CC=C(C)C)C(C)(C)[C@](CC=C(C)C)(C(=O)C(C(=O)c4ccc(O)c(O)c4)=C2O[C@H]1C=C(C)C)C3=O` [GARCINIALIPTONE B] here?
**A.** 6.7 µg/mL (≈ 11.2 µM)

**Q.** What about the IC50 [2] of the same molecule?
**A.** 6.6 µg/mL (≈ 11 µM)

**Q.** And the IC50 [3]?
**A.** 7.3 µg/mL (≈ 12.2 µM)

**Q.** What about the IC50 [4] of the same molecule?
**A.** 5.7 µg/mL (≈ 9.49 µM)

**Q.** With `C=C(C)CC[C@@H]1C[C@]23C[C@H](CC=C(C)C)C(C)(C)[C@](CC=C(C)C)(C(=O)C(C(=O)c4ccc(O)c(O)c4)=C2OC1(C)C)C3=O` [CYCLOXANTHOCHYMOL] as the molecule, how does the IC50 [1] read?
**A.** 4.5 µg/mL (≈ 7.47 µM)

**Q.** And the IC50 [2]?
**A.** 4.9 µg/mL (≈ 8.13 µM)

**Q.** What about the IC50 [3] of the same molecule?
**A.** 3.7 µg/mL (≈ 6.14 µM)

**Q.** And the IC50 [4]?
**A.** 5 µg/mL (≈ 8.29 µM)

**Q.** `CC(C)=CCC1=C2O[C@H](C(C)(C)O)C[C@@]23C[C@H](CC=C(C)C)C(C)(C)[C@@](C(=O)C(C)C)(C1=O)C3=O` was tested. Which IC50 [1] did it give?
**A.** > 5 µg/mL

**Q.** What about the IC50 [2] of the same molecule?
**A.** > 5 µg/mL

**Q.** What about the IC50 [3] of the same molecule?
**A.** > 5 µg/mL

**Q.** What about the IC50 [4] of the same molecule?
**A.** > 5 µg/mL

Reference: ChEMBL document CHEMBL1157087, “Cytotoxic polyisoprenyl benzophenonoids from Garcinia subelliptica” (J Nat Prod, 2010)
